# Laboratory results taken from article PMC8427777 (ACS Omega, 2021).
# “Also recorded” adds a separate entry of the source. Where two headings read alike, the source gives them in different places. acyl = not defined here
# T1: recombinant human C5a (Homo sapiens, UniProt P01031)
# T1 sequence (P01031 678-751 limits assumed): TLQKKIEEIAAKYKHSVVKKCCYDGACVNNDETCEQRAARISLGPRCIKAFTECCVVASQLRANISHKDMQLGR
# T2: recombinant human C5a (human, UniProt P01031 678-751)
# T2 sequence (looked up): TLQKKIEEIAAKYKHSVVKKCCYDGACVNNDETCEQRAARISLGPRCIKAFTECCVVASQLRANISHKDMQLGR
# Tests used:
# [1] = test system: C5a; test: Effect of prednisone on SR3–C5a interaction by CD; format: binding, human; conditions: 0.5 μM PDN, 0.35 μM SR3, 0.1 μM C5a, PBS, 25 °C; preliminary
# [2] = biological target: T1, recombinant human C5a; test: Two-site fluorescence study: ECL2 peptide; format: binding; conditions: 0.5–1 μM SR1
# Summary of the method: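 Two-site fluorescence: 0.1 μM C5a was preincubated with 0.5 μM NT-peptide and titrated with 0–1 μM ECL2 peptide. Readings were taken in 1× PBS (pH ∼ 7.4) at 25°C, with excitation at 278–280 nm, emission at 290–450 nm and 5 nm slits. Three scans were averaged and the free-peptide signal was subtracted.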
# [3] = biological target: T1, recombinant human C5a; test: Two-site CD study: ECL2 peptide; format: binding
# Summary of the method: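 Two-site CD: 0.1 μM recombinant human C5a was preincubated with 0.5 μM NT-peptide, then titrated with 0–1 μM ECL2 peptide. Far-UV CD was run at 25°C in 1× PBS (pH ∼ 7.4), with at least three scans (1 s time constant, 1 nm step). Each sample was prepared and read separately, and the signal of the corresponding free peptides was subtracted.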
# [4] = up to 100 μM, in solution; ref not given ("has been reported"); cited from earlier work
# [5] = biological target: T1, recombinant human C5a; test: CD titration of NT-peptides against recombinant human C5a; format: binding
# Summary of the method: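 Far-UV CD at 25°C in filtered, degassed 1× PBS (pH ∼ 7.4). Recombinant human C5a was held at 0.1 μM and NT-peptides (native Met1-Lys28 sequence or mutants) at 0–1 μM. Samples were incubated ≥1 h at 4°C, each prepared and read separately, with at least three scans (1 s time constant, 1 nm step). Free-peptide signal was subtracted, and data were converted to mean residue ellipticity, normalized and fitted by nonlinear regression for affinity.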
# [6] = Intrinsic tyrosine fluorescence of free peptides; format: physicochemical; conditions: at the working concentrations, 1× PBS pH ∼ 7.4, 25 °C
# [7] = Conformational analysis of free peptides by CD; format: physicochemical; conditions: 1 μM, PBS pH ∼7.4, 25 °C; compared with SR3
# [8] = biological target: T2, recombinant human C5a; test: circular dichroism titration + other fluorescence titration
# [9] = test system: C5aR1; conditions: cited from earlier work
# [10] = biological target: T2, recombinant human C5a; test: circular dichroism titration + other fluorescence titration; remark: listed apart in the source
# [11] = test system: COVID-19; conditions: anti-C5a antibody; cited from earlier work
molecule,measurement,setting,value
"C[C@]12C=CC(=O)C=C1CC[C@@H]1[C@@H]2C(=O)C[C@@]2(C)[C@H]1CC[C@]2(O)C(=O)CO [PDN, prednisone]",response of PDN-preincubated C5a to SR3 compared to free C5a,[1],comparatively weaker response
"SR1: native ECL2 sequence of C5aR1 (Tyr174-Arg198), acylated and amidated, carrying Cys188/Ser mutation (acyl-YRVVREEYFPPKVLSGVDYSHDKRR-NH2; reading uncertain)","fluorescence response, C5a preincubated with SR3 or SR5",[2]; 0.1 μM C5a + 0.5 μM SR3 or SR5,consistent with the observation made in the CD; also recorded: modest change in fluorescence intensity
same,"fluorescence response, C5a preincubated with SR4",[2]; 0.1 μM C5a + 0.5 μM SR4,quenched appreciably
same,"CD response, C5a preincubated with SR3, 0.5 μM SR1","[3]; 0.1 μM C5a + 0.5 μM SR3, PBS, 25 °C, 0.5 μM SR1",substantially enhanced the CD signal
same,"CD response, C5a preincubated with SR3, 1 μM SR1 (vs 0.5 μM)","[3]; 0.1 μM C5a + 0.5 μM SR3, PBS, 25 °C, 1 μM SR1",did not change further
same,"CD response, C5a preincubated with SR4","[3]; 0.1 μM C5a + 0.5 μM SR4, compared to the C5a–SR3/C5a–SR5 system",relatively strong conformational response
same,CD signature of free ECL2 peptide,[4],twisted short-stranded β-hairpin-like conformation
SR4 (MASFNYTTPAYGHYAAKATLDLNTPVAK),change of CD signal / conformation of C5a,"[5]; 0.1 μM C5a, 0-1 μM peptide, PBS pH ∼ 7.4, 25 °C",robust conformational alteration
same,binding affinity toward C5a in words,[5]; CD and fluorescence titration studies taken together (A1 and A2),could not be obtained reliably; also recorded: did not demonstrate a quantifiable binding affinity
same,intrinsic fluorescence,[6],very negligible
same,effect of alanine mutations on conformational ordering,[7],can potentially affect the overall conformational ordering
"MDSFNATTPDAGHADDKDTLDLNTPVDK (peptide, UniProt P21730 1-28, looked up) [SR5, Tyr/Ala mutant NT-peptide of C5aR1 (Met1-Lys28)]",Kd,[8],0.105 to 0.123 µM
"MDSFNYTTPDYGHYDDKDTLDLNTPVDK (peptide, UniProt P21730 1-28, looked up) [SR3, native NT-peptide of C5aR1 (Met1-Lys28)]",Kd,[8],0.126 to 0.193 µM
"C5a: cationic proinflammatory glycoprotein, complement anaphylatoxin; ligand of C5aR1 (protein) TLQKKIEEIAAKYKHSVVKKCCYDGACVNNDETCEQRAARISLGPRCIKAFTECCVVASQLRANISHKDMQLGR",potency toward C5aR1,[9],nanomolar to picomolar potency
same,potency toward C5aR1,[9]; native-like conditions,picomolar–nanomolar potency
"acyl-YRVVREEYFPPKVLSGVDYSHDKRR-NH2 (peptide, UniProt P21730 174-198, looked up, reading uncertain) [SR1, ECL2 peptide of C5aR1 (Tyr174-Arg198)]",binding result,[10],binds
"Vilobelimab: anti-C5a antibody (antibody, chains of the INN, looked up, V domains shown) VH: QVQLQQSGPQLVRPGTSVKISCKASGYSFTTFWMDWVKQRPGQGLEWIGRIDPSDSESRLDQRFKDRATLTVDKSSSTVYMQLSSPTSEDSAVYYCARGNDGYYGFAYWGQGTLVTVSS VL: DIVLTQSPASLAVSLGQRATISCKASQSVDYDGDSYMKWYQQKPGQPPKLLIYAASNLQSGIPARFSGSGSGTDFTLNIHPVEEEDAATYYCQQSNEDPYTFGGGTKLEIK",outcome in COVID-19 treatment,[11],favorable outcome
